Reference: ChEMBL document CHEMBL1128223 (J Med Chem, 1995)

What was measured:
[1] = tested on: SK-VLB; assay: Cytotoxicity was determined in vitro in SKVLB cells(ovarian with upregulated MDRp-glycoprotein) of human tumor cell lines by using MTT assay; type: functional, cell-based
In short: (§1)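 MTT microculture tetrazolium assay. Cells grown in α-MEM with 15% heat-inactivated FBS, glutamine, pyruvate, insulin and nonessential amino acids at 37 °C, 5% CO2. Seeded at 1500–4000 cells/well and allowed to adhere overnight. Exposed to compound for 48 h, then fresh medium for 48 h, quadruplicate per concentration. MTT 4 h, dye extracted in DMSO, A570 read. IC50 (50% cell kill) from four-parameter logistic fit.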

[2] = tested on: HT-29; assay: Cytotoxicity was determined in vitro in HT-29 cells(colon) of human tumor cell lines by using MTT assay; type: functional, cell-based; in short: as §1
[3] = tested on: T47D; assay: Cytotoxicity was determined in vitro in T47D cells(breast) of human tumor cell lines by using MTT assay; type: functional, cell-based
In short: (§2)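 Cells grown in α-MEM with 15% heat-inactivated FBS, 2 mM L-glutamine, 1 mM pyruvate, insulin and nonessential amino acids at 37 °C, 5% CO2. Seeded at 1500–4000 cells/well and allowed to adhere overnight. Exposed to compound for 48 h, then to fresh medium for 48 h, in quadruplicate per concentration. MTT for 4 h, dye extracted in DMSO, A570 read. IC50 (50% cell kill) from four-parameter logistic fit.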

[4] = tested on: LOX IMVI; assay: Cytotoxicity was determined in vitro in LOX cells (melanoma) of human tumor cell lines by using MTT assay; type: functional, cell-based; in short: as §2
[5] = tested on: SK-OV-3; assay: Cytotoxicity was determined in vitro in SK-OV-3 cells (ovarian) of human tumor cell lines by using MTT assay; type: functional, cell-based; in short: as §1
[6] = MDR ratio as the ratio of IC50 value against SKVLB to that of SKOV3,; type: functional
[7] = tested on: Mus musculus; assay: The body weight loss was measured in mice in vivo by using the HT-29 Human colon Xenograft model at a dose of 1 mg/kg; type: functional
In short: (§3)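 HT29 s.c. xenografts in female nu/nu mice, 6 per group. Compound given s.c. in 0.1 M sodium acetate pH 5, twice weekly for 5 weeks. Body weights monitored; mean body weight loss and deaths recorded per dose group. Dose range included the highest dose from a dose-ranging study in naive mice, in which ≥30% weight loss was considered lethal.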

[8] = tested on: Mus musculus; assay: The body weight loss was measured in mice in vivo by using the HT-29 Human colon Xenograft model at a dose of 4 mg/kg; type: functional; in short: as §3
[9] = tested on: Mus musculus; assay: In vivo efficacy of tumor growth ratio(T/B) of compound was calculated by using the HT-29 Human colon Xenograft model in mice at a dose of 2 mg/kg; type: functional
In short: (§4)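 Female nu/nu mice, 10⁶ HT29 cells implanted subcutaneously in the flank. Groups of 6 started at about 150 mm2 palpable tumor. Compound in 0.1 M sodium acetate pH 5 given s.c. twice weekly for 5 weeks. Tumor volume from calipers as length × width²/2. T/B is mean volume at end of treatment divided by mean initial volume.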

[10] = tested on: Mus musculus; assay: In vivo efficacy of tumor growth ratio(T/B) of compound was calculated by using the HT-29 Human colon Xenograft model in mice at a dose of 3 mg/kg; type: functional; in short: as §4
[11] = tested on: Mus musculus; assay: The no. of deaths of mice(infected with HT-29 cells) was reported at a dose of 1 mg/kg; type: functional; in short: as §3
[12] = tested on: Mus musculus; assay: The body weight loss was measured in mice in vivo by using the HT-29 Human colon Xenograft model at a dose of 3 mg/kg; type: functional; in short: as §3
[13] = tested on: Mus musculus; assay: The no. of deaths of mice(infected with HT-29 cells) was reported at a dose of 3 mg/kg; type: functional; in short: as §3
[14] = tested on: Mus musculus; assay: In vivo efficacy of tumor growth ratio(T/B) of compound was calculated by using the HT-29 Human colon Xenograft model in mice at a dose of 1 mg/kg; type: functional; in short: as §4
[15] = tested on: Mus musculus; assay: The no. of deaths of mice(infected with HT-29 cells) was reported at a dose of 4 mg/kg; type: functional; in short: as §3
[16] = tested on: Mus musculus; assay: In vivo efficacy of tumor growth ratio(T/B) of compound was calculated by using the HT-29 Human colon Xenograft model in mice at a dose of 4 mg/kg; type: functional; in short: as §4
[17] = tested on: Mus musculus; assay: The body weight loss was measured in mice in vivo by using the HT-29 Human colon Xenograft model at a dose of 2 mg/kg; type: functional; in short: as §3
[18] = tested on: Mus musculus; assay: The no. of deaths of mice(infected with HT-29 cells) was reported at a dose of 2 mg/kg; type: functional; in short: as §3
[19] = tested on: Mus musculus; assay: In vivo efficacy of tumor growth ratio(T/B) of compound was calculated by using the HT-29 Human colon Xenograft model in mice at a dose of 6 mg/kg; type: functional
In short: (§5)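 Female nu/nu mice (18–24 g) given 10^6 HT29 cells subcutaneously in the left axillary flank. Grouped at 6 per dose with matched body weight and palpable tumor of about 150 mm². Compound in 0.1 M sodium acetate pH 5, 0.2 mL s.c., twice weekly for 5 weeks. Volume = length × width²/2 by calipers. T/B = end-of-treatment mean volume divided by initial mean volume.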

[20] = tested on: Mus musculus; assay: The no. of deaths of mice(infected with HT-29 cells) was reported at a dose of 12 mg/kg; type: ADME, organism-based; parameters: dose 12 mg/kg; settings: in vivo; in short: as §3
[21] = tested on: Mus musculus; assay: The body weight loss was measured in mice in vivo by using the HT-29 Human colon Xenograft model at a dose of 12 mg/kg; type: functional
In short: (§6)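 HT29 subcutaneous flank xenografts in female nu/nu mice, 6 per group. Compound in 0.1 M acetate buffer pH 5, 0.2 mL s.c., twice weekly for 5 weeks. Body weight monitored twice weekly. Value is group mean body weight loss, with ≥30% loss considered lethal. Dose ceiling set beforehand by dose-ranging in naive mice on the same schedule.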

[22] = tested on: Mus musculus; assay: The body weight loss was measured in mice in vivo by using the HT-29 Human colon Xenograft model at a dose of 6 mg/kg; type: functional; in short: as §6
[23] = tested on: Mus musculus; assay: In vivo efficacy of tumor growth ratio(T/B) of compound was calculated by using the HT-29 Human colon Xenograft model in mice at a dose of 9 mg/kg; type: functional; in short: as §5
[24] = tested on: Mus musculus; assay: The no. of deaths of mice(infected with HT-29 cells) was reported at a dose of 6 mg/kg; type: functional; in short: as §3
[25] = tested on: Mus musculus; assay: In vivo efficacy of tumor growth ratio(T/B) of compound was calculated by using the HT-29 Human colon Xenograft model in mice at a dose of 12 mg/kg; type: functional; in short: as §5
[26] = tested on: Mus musculus; assay: (§7) The no. of deaths of mice(infected with HT-29 cells) was reported at a dose of 9 mg/kg; type: functional; in short: as §3
[27] = tested on: Mus musculus; assay: The body weight loss was measured in mice in vivo by using the HT-29 Human colon Xenograft model at a dose of 9 mg/kg; type: functional; in short: as §6
[28] = tested on: Mus musculus; assay: The body weight loss was measured in mice in vivo by using the HT-29 Human colon Xenograft model at a dose of 11 mg/kg; type: functional; in short: as §6
[29] = tested on: Mus musculus; assay: The body weight loss was measured in mice in vivo by using the HT-29 Human colon Xenograft model at a dose of 7 mg/kg; type: functional; in short: as §6
[30] = tested on: Mus musculus; assay: In vivo efficacy of tumor growth ratio(T/B) of compound was calculated by using the HT-29 Human colon Xenograft model in mice at a dose of 5 mg/kg; type: functional; in short: as §5
[31] = tested on: Mus musculus; assay: The no. of deaths of mice(infected with HT-29 cells) was reported at a dose of 5 mg/kg; type: functional; in short: as §3
[32] = tested on: Mus musculus; assay: The no. of deaths of mice(infected with HT-29 cells) was reported at a dose of 7 mg/kg; type: functional; in short: as §3
[33] = tested on: Mus musculus; assay: In vivo efficacy of tumor growth ratio(T/B) of compound was calculated by using the HT-29 Human colon Xenograft model in mice at a dose of 11 mg/kg; type: functional; in short: as §5
[34] = tested on: Mus musculus; assay: The body weight loss was measured in mice in vivo by using the HT-29 Human colon Xenograft model at a dose of 5 mg/kg; type: functional; in short: as §6
[35] = tested on: Mus musculus; assay: The no. of deaths of mice(infected with HT-29 cells) was reported at a dose of 11 mg/kg; type: functional; in short: as §3
[36] = tested on: HT-29; assay: In vivo efficacy of tumor growth ratio(T/B) of compound was calculated by using the HT-29 Human colon Xenograft model in mice at a dose of 7 mg/kg; type: functional; in short: as §5
[37] = tested on: Mus musculus; assay: as §7; type: ADME, organism-based; parameters: dose 9 mg/kg; settings: in vivo; in short: as §3

Compound	IC50 [1] [µM]	IC50 [2] [µM]	IC50 [3] [µM]	IC50 [4] [µM]	IC50 [5] [µM]	MDR ratio [6]	Efficacy [10]	BW loss [12] [%]	Deaths [13]	Efficacy [23]	BW loss [27] [%]	further results
CC[C@@]1(O)C(=O)OCc2c1cc1n(c2=O)Cc2cc3ccccc3nc2-1 [CAMPTOTHECIN]	0.041	0.046	0.207	0.048	0.037	–	–	–	–	–	–	–
COc1cccc2c1C(=O)c1c(O)c3c(c(O)c1C2=O)C[C@@](O)(C(=O)CO)C[C@@H]3O[C@H]1C[C@H](N)[C@H](O)[C@H](C)O1 [DOXORUBICIN]	5.65	0.331	0.072	0.042	0.036	160	–	–	–	–	–	–
CC[C@@]1(O)C(=O)OCc2c1cc1n(c2=O)Cc2c-1nc1cc3c(cc1c2CN1CCN(C)CC1)OCO3.O=C(O)C(F)(F)F	0.017	0.002	0.03	0.0005	0.004	–	0.9	12	0	–	–	BW loss [7]: 11%; BW loss [8]: 20%; Efficacy [9]: 1.7; Deaths [11]: 0; Efficacy [14]: 6.4; Deaths [15]: 0; Efficacy [16]: 0.6; BW loss [17]: 8%; Deaths [18]: 0
CC[C@@]1(O)C(=O)OCc2c1cc1n(c2=O)Cc2c-1nc1cc3c(cc1c2CCl)OCCO3	0.008	0.013	–	–	0.004	2	–	–	–	–	–	–
CC[C@@]1(O)C(=O)OCc2c1cc1n(c2=O)Cc2c-1nc1cc3c(cc1c2CN1CCN(C)CC1)OCCO3.O=C(O)C(F)(F)F	0.102	0.006	0.038	0.001	0.016	6	5.5	8	0	0.8	7	Efficacy [19]: 1.6; Deaths [20]: 2; BW loss [21]: 22%; BW loss [22]: 5%; Deaths [24]: 0; Efficacy [25]: 0.4; Deaths [26]: 0
CC[C@@]1(O)C(=O)OCc2c1cc1n(c2=O)Cc2cc3c(CN(C)C)c(O)ccc3nc2-1 [TOPOTECAN]	0.149	0.025	0.104	0.005	0.044	–	–	–	–	4.3	17	BW loss [28]: 23%; BW loss [29]: 11%; Efficacy [30]: 8.6; Deaths [31]: 0; Deaths [32]: 0; Efficacy [33]: 2.9; BW loss [34]: 15%; Deaths [35]: 0; Efficacy [36]: 7; Deaths [37]: 2
